Laboratory results reported in publication PMC11776411 (Journal of Hepatocellular Carcinoma, 2025).

Columns and labels:
[1] = tested on: HepG2 cells; assay: MTT cell viability assay, HepG2; format: cell-based, human; conditions: for IC50: Homo sapiens, HepG2, 72 h, read-out: IC50 (μM) HepG2
[2] = tested on: Huh7 cells; assay: MTT cell viability assay, Huh7; format: cell-based, human; conditions: for IC50: Homo sapiens, Huh-7, 72 h, read-out: IC50 (μM) Huh7
[3] = tested on: Hep3B cells; assay: MTT cell viability assay, Hep3B; format: cell-based, human; conditions: for IC50: Homo sapiens, Hep3B, 72 h, read-out: IC50 (μM) Hep3B
[4] = tested on: LO2 cells (normal human hepatocytes); assay: MTT cytotoxicity assay, normal liver cells LO2; format: cell-based; conditions: L02, 72 h, read-out: IC50 (μM) LO2
Outline: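 LO2 normal human hepatocytes were grown in DMEM with 10% FBS and seeded at 5×10^3 cells per well overnight. Test compound was added at 0.1, 0.3, 1, 3, 10, 30 and 100 μM for up to 72 h. Viability was read by MTT: 0.5 mg/mL for 4 h, medium removed, DMSO added, absorbance measured. Experiments were repeated at least three times.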

[5] = tested on: Huh7 cells; assay: Ferroptosis inhibitor; format: cell-based, human; conditions: Huh7, co-treated with 10 μM 6c for 72 h
[6] = tested on: Huh7 cells; assay: NAC intervention experiment; format: cell-based, human; conditions: 5 or 10 mm N-acetylcysteine with 10 μM 6c for 24, 48, 72 h

## C[C@H]1[C@H](OC(=O)CCC(=O)O)O[C@@H]2O[C@@]3(C)CC[C@H]4[C@H](C)CC[C@@H]1[C@@]24OO3 [AS, Artesunate]
[1]
  IC50: 42.8 ± 1.44 µM
[1]; SI1 = IC50 LO2/IC50 HepG2
  Selectivity Index SI 1: 1.7
[2]
  IC50: 47.5 ± 1.39 µM
[2]; SI2 = IC50 LO2/IC50 Huh7
  Selectivity Index SI 2: 1.5
[3]
  IC50: 44.2 ± 2.16 µM
[3]; SI3 = IC50 LO2/IC50 Hep3B
  Selectivity Index SI 3: 1.6
[4]
  IC50: 72.3 ± 1.37 µM

## CNC(=O)c1cc(Oc2ccc(N)cc2)ccn1 [Compound 1, 4-(4-aminophenoxy)-N-methyl-2-pyridinecarboxamide]
[2]
  IC50: > 100 µM
[3]
  IC50: > 100 µM

## Clc1cccc(CN=C2Nc3ccccc3NC23CCNCC3)c1 [Liproxstatin-1]
[5]
  reversal of 6c-induced cell death: reversed cell death in a concentration-dependent manner

## CC(=O)N[C@@H](CS)C(=O)O [N-acetylcysteine]
[6]
  reversal of 6c inhibition of proliferation: reversed the inhibitory effect of 6c on proliferation of Huh7 cells in time- and concentration-dependent manner

## CNC(=O)c1cc(Oc2ccc(NC(=O)Nc3ccc(Cl)c(C(F)(F)F)c3)cc2)ccn1 [Sorafenib]
[1]
  IC50: 6.45 ± 0.32 µM
[2]
  IC50: 3.09 ± 0.08 µM
[4]
  IC50: 8.63 ± 0.12 µM
